Source: PubChem BioAssay (Johns Hopkins Ion Channel Center)
Hits are enriched below; roughly 3.7% of the tested compounds scored in any of these assays.
Kir21 inh: inhibitors of mouse Kir2.1 inward-rectifier potassium channel; HEK293-Kir2.1, FluxOR thallium flux fluorescence; hits give low values; B-score at 10 µM; actives 0.85% (n = 310,000); AID 1672;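 active means fluorescence ratio B-score at or below minus 3 SD of library scores, with starting-brightness B-score within 2 SD, cut at about -4.2 in these data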;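 further: channel flux triggered by added potassium and thallium sulfate stimulus; B-score of peak minus minimum fluorescence over baseline after thallium stimulus; more negative B-score means stronger Kir2.1 block with less thallium influx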
hERG rescue: shields human hERG channel from block by proarrhythmic agents. Q12809. CHO-hERG, FluxOR thallium flux, dofetilide IC70 present. activation (rescue from dofetilide block), less the hit threshold, % at 10 µM. actives 0.51% (n = 310,000). AID 1511;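 active means activation above the mean of controls blocked by dofetilide plus 5 SD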;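 further: thallium influx through hERG after potassium depolarization seen as dye fluorescence rise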
KCNK9 inh: blocks the human KCNK9 two-pore domain potassium channel; HEK293 KCNK9, FluxOR thallium flux fluorescence; hits give low values; B-score at 10 µM; actives 1.2% (n = 310,000);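 active means ratio B-score over 3 SD below the library mean, with starting fluorescence within 5 SD of its mean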;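 further: negative B-score means less thallium flux so channel inhibition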
KCNQ1 block: human KCNQ1 channel inhibition. AID 2642. actives 1.3% (n = 310,000). B-score at 10 µM. P51787. CHO-K1 KCNQ1, FluxOR thallium flux fluorescence; hits give high values;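 active means compounds whose thallium flux B-score, printed positive for inhibition, exceeds three library SD while starting fluorescence stays within three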;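 further: channel opened by potassium depolarization with thallium stimulus after 20 min compound exposure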
KCNK3 inh: human KCNK3 channel inhibition, primary screen; actives 0.84% (n = 340,000); CHO-KCNK3 thallium flux, FluxOR fluorescence; hits give low values; O14649; B-score at 10 µM; AID 602410;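 active means B-score under library mean minus 4 SD, starting fluorescence ratio at most library mean plus 5 SD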;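 further: more negative B-score means stronger inhibition of thallium flux through KCNK3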
Target sequence (O14649 whole entry, looked up): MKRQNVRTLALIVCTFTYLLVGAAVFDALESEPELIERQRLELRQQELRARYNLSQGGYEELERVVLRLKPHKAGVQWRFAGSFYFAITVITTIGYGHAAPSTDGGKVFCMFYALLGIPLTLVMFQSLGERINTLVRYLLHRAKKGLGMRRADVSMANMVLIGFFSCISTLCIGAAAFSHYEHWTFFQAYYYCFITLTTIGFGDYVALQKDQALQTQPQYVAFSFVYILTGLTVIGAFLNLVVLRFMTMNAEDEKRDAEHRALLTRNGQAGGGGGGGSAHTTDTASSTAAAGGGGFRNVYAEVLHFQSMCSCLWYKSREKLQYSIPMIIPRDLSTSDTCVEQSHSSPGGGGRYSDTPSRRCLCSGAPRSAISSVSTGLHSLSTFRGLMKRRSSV
KCNQ1 act: human KCNQ1 channel potentiation or activation | P51787 | CHO-K1 KCNQ1, thallium flux FluxOR fluorescence; hits give high values | B-score at 10 µM | actives 0.35% (n = 310,000);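 active means fluorescence ratio B-score, a plate-corrected score, at least three library SD, with initial intensity B-score within 5 SD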
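Doses: Single concentration per compound, DMSO matched to controls | Test system: KCNQ1-transfected CHO-K1 cells | Timing: 90 min dye loading and 20 min compound exposure, both at room temperature | Measured by: Kinetic FluxOR thallium fluorescence, 10-s 1-Hz baseline, 110-s post-stimulus read | Medium: Assay buffer with matched DMSO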
Of the large screens only hits and unclear results are named; the others gave an inactive call.

CC1(C)SC(=S)N(/N=C/c2ccc(O)cc2)C1N(O)C(=O)Nc1ccc([N+](=O)[O-])cc1 (stereo not drawn)	KCNQ1 block 10
CC(C)C1Cc2c(sc3c2c(=O)n(-c2ccccc2)c2n[nH]c(=S)n32)CO1 (stereo not drawn)	none
CCc1cccc(N(C)C(N)=Nc2cccc3ccccc23)c1	none
CCCCn1c(N)c(N(CCOC)C(=O)C2CCN(C(=O)c3ccccc3C)CC2)c(=O)[nH]c1=O	none
Cc1cccc(CN(CC(=O)N/N=C/c2ccco2)S(=O)(=O)c2ccc(Cl)cc2)c1	KCNQ1 block 9
COC(=O)C1=C(C)N(Cc2ccccc2)C(=NCc2cc(OC)c(OC)c(OC)c2)N[C@H]1c1cccc(F)c1	Kir21 inh -5.22
COc1ccc(Cl)cc1NC(=O)CNCc1cccs1	none
COC(=O)c1cc(NC(=O)C2(S(=O)(=O)c3ccc(Cl)cc3)CC2)cc(C(=O)OC)c1	none
CCN(C(=O)COC(=O)c1cc(S(=O)(=O)N(C)C)ccc1Cl)C1CCS(=O)(=O)C1 (stereo not drawn)	none
O=C(C1CCCCN1S(=O)(=O)c1ccccc1[N+](=O)[O-])N1CCCCC1 (stereo not drawn)	none
CC(=O)c1cnc(Nc2nc(C)c3cc(C)c(C)cc3n2)nc1C	hERG rescue 7.7
Cc1cccc(CN2CCc3c([nH]c4ccccc34)C2)c1	Kir21 inh -5.9
O=C(NC(=S)Nc1ccccc1)c1cncc(C#Cc2ccccc2)c1	hERG rescue 5.8
COc1ccc(/C=N/Nc2cc(C)nc3ccccc23)cc1	Kir21 inh -6.6
COc1cc(-c2cc(C(=O)Nc3ccc(O)cc3)c3ccccc3n2)cc(OC)c1OC	none
COc1cc(-c2cc(C(=O)Nc3cccc(C(C)=O)c3)c3ccccc3n2)cc(OC)c1OC	KCNK3 inh -11.2
Cc1ccc(S(=O)(=O)Oc2ccccc2/C=N/O)cc1	Kir21 inh -6.9
CCOC(=O)c1c(C)[nH]c(C)c1C(=O)COC(=O)c1ccc(Cl)nc1	none (no result: Kir21 inh, hERG rescue, KCNK9 inh, KCNQ1 block, KCNQ1 act)
COc1ccc(N=C2O/C(=C/c3sc(=S)n(CC4CCCO4)c3O)N=C2C#N)cc1 (stereo not drawn)	KCNQ1 block 10
Cc1ccc(NC(=O)N(Cc2cccs2)Cc2cc3cc4c(cc3[nH]c2=O)OCO4)cc1	none (no result: KCNK3 inh)
Cc1cccc(Oc2ccc(NC(=O)c3ccccc3C(=O)O)cc2)c1C	hERG rescue 5.6
CCOc1ccc(N(C)S(=O)(=O)c2ccc(C)c(C(=O)OCC(=O)c3c[nH]c4ccccc34)c2)cc1	KCNK9 inh -7.6
O=C(Nc1nc2n(n1)C(c1ccccc1)CC(c1ccc(Cl)cc1)N2)c1ccco1 (stereo not drawn)	KCNK9 inh -6.9
COc1cccc(CC2(CO)CCN(C(=O)NCCc3ccccc3)CC2)c1	none
O=C(Nn1c(O)c(C=C2N=c3ccccc3=N2)sc1=S)c1cccc(Cl)c1	hERG rescue 12.0
CCOc1c(Br)cc(CNC2CCCCCCC2)cc1OC	Kir21 inh -4.3
O=[N+]([O-])c1cc(Cl)cc(/C=N/NC(=S)Nc2ccc(S(=O)(=O)N3CCOCC3)cc2)c1O	KCNQ1 block 8
Cc1ccc(S(C)(=O)=NS(=O)(=O)c2cccc3nsnc23)cc1 (stereo not drawn)	none
Cc1ccccc1NCC(=O)Nc1cc(S(=O)(=O)N2CCCCC2)ccc1C	none (no result: Kir21 inh, hERG rescue, KCNK9 inh, KCNQ1 block, KCNQ1 act)
COc1ccccc1C(=O)Nc1cccc(SC)c1	none
NCCc1ccn[nH]1	none (no result: Kir21 inh, hERG rescue, KCNK9 inh, KCNQ1 block, KCNQ1 act)
O=C(COc1cccc(Cl)c1Cl)Nc1ccc2c(c1)CCC2	none
Cn1ccc(NC(=O)Nc2cccc([N+](=O)[O-])c2)n1	KCNQ1 block 6
Oc1ccc(Br)cc1-c1n[nH]c(=S)n1Cc1ccccc1	hERG rescue 5.9, KCNQ1 act 11
O=C1Nc2ccccc2/C1=C/c1cnc(-c2ccccc2)[nH]1	KCNK9 inh -6.6
Cn1nnnc1SCCNCc1cc(Cl)ccc1OCc1ccccc1	none
CCOC(=O)COc1nc(-c2ccc(C)cc2)cc(-c2ccco2)c1C#N	none
O=C(CSc1nc2ccccc2c(=O)[nH]1)Nc1cccc([N+](=O)[O-])c1	none
CCc1c(C)nc2cc(-c3ccc(OC)c(OC)c3)nn2c1NCC1CC1	KCNK9 inh -6.7
Cc1ccc(SCc2nc3ccccc3n2CC(=O)Nc2ccccc2)cc1	KCNK9 inh -6.9
COc1cnn(Cc2ccccc2)c(=O)c1SCc1ccccc1	Kir21 inh -4.7
Cc1ccccc1C1C(C#N)=C2N=C(N)c3c(sc4c3CCCCC4)N2C2=C1C(=O)CCC2 (stereo not drawn)	KCNK9 inh -6.79
Clc1ccccc1OCCn1ccnc1	none
O=[N+]([O-])c1ccc(CNc2ccc(Cl)cc2)s1	none
CSc1ncc(C(=O)Nc2ccccc2C)c(C)n1	none
CCc1nnc(NC(=O)CCC(=O)N2CCN(C3CCCCC3)CC2)s1	KCNQ1 act 13
CCc1c(C)nc(N2CCN(c3cccc(OC)c3)CC2)[nH]c1=O	none
COc1cc(/C=N/NC(=O)c2c(C)nc3ccc(Cl)cn23)cc(OC)c1OC	none
CCC(O)(CC)C(=O)NN(C(=O)Nc1csc2c1CCCC2)c1ccccc1	none
Cc1ccc(CN2CCN(/N=C/c3ccc(O)c(O)c3)CC2)cc1	hERG rescue 7.1
O=C(N/N=C/c1cn(-c2ccccc2)nc1-c1cccnc1)c1ccc(F)cc1	none
CC(C)N1CCc2c(sc(NC(=O)c3ccc(S(=O)(=O)N4CCc5ccccc54)cc3)c2C(N)=O)C1	KCNQ1 block 17
Cc1ccc(C(=O)C(C)OC(=O)Cc2c[nH]c3ccccc23)cc1 (stereo not drawn)	Kir21 inh -5.16
O=C(N/N=C/c1cccnc1)c1cc(Br)ccc1O	none
Cc1cc(C)c2c(n1)SCC(=O)N2CC(=O)Nc1ccccc1Cl	none
N#C/C(=C\c1ccccc1)C(=O)N(c1ccccn1)C1CCCCC1	Kir21 inh -11
COc1ccc(COc2cc(-c3cccc(OC)c3)nc3ccc(NC(=O)c4cccnc4)cc23)cc1	KCNQ1 block 6
Cc1cc(C)n(-c2nnc(C)n2/N=C/c2ccc(O)cc2)n1	none
COc1ccc(/C=N/N(Cc2ccccc2)c2ccccc2)cc1O	KCNQ1 block 6
Fc1ccc(CN2CCCN(Cc3nc(-c4ccc5c(c4)OCO5)no3)CC2)cc1	Kir21 inh -6.8
COC(=O)c1ccc(C23CC4(C2)[C@H](CN(C)[C@@H]4c2ccccc2)C3c2ccccc2)cc1 (stereo partly drawn)	KCNK9 inh -6.61
Cc1cc(NS(=O)(=O)c2cc(Cl)sc2Cl)no1	none
CCSc1cc(N2CCCC2)nc(-c2ccc(C)cc2)n1	none
O=C(c1ccc(OCCN2CCCCC2)cc1)c1c(-c2ccc(O)cc2)sc2cc(O)ccc12	KCNQ1 block 9
Cc1ccc(S(=O)(=O)Nc2ccccc2C(O)c2ccccc2)cc1 (stereo not drawn)	Kir21 inh -5
CC1CCCN(C(=O)C2CCCN(S(=O)(=O)c3cccc4nsnc34)C2)C1 (stereo not drawn)	none
